Experimental data reported in article PMC9049079 (RSC Advances, 2020).

Tests used:
[1] = target: T1, α-Glucosidase from Saccharomyces cerevisiae (Saccharomyces cerevisiae, UniProt P53341); experiment: α-Glucosidase inhibition assay; format: biochemical
[2] = target: T1, α-Glucosidase from Saccharomyces cerevisiae; experiment: Inhibitory kinetic analysis; format: biochemical
How it was run: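 Enzyme in 100 mM phosphate buffer pH 6.8 at 37 °C with varied pNPG and test compound at 0, 2, 4, 6, 10 μM. Reversibility was tested as rate vs enzyme at 1.35–5.40 × 10−2 μM final. Lineweaver–Burk plots used enzyme at 6.96 × 10−2 μM. Ki came from nonlinear regression to competitive, non-competitive and mixed models. Mean ± SD, n = 3.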

[3] = target: T1, α-Glucosidase from Saccharomyces cerevisiae; experiment: Fluorescence quenching of α-glucosidase; format: binding; details: for Kq (quenching rate constant): Kq = KSV/τ0, τ0 = 10^−8 s; for Kd: K a (binding constant); for ΔG°: ΔG = ΔH − TΔS
How it was run: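 Intrinsic fluorescence quenching: enzyme at 6.96 × 10−2 μM, titrated with test compound (0–1.10 μM final), 5 min equilibration, at 298, 304 and 310 K. Excitation 280 nm, emission 290–500 nm, slits 2.5 nm. Buffer (pH 6.8) and compound blanks were subtracted, with inner-filter correction from absorbance. KSV from linear F0/F vs [Q]. Ka and n from double-log plot. ΔH/ΔS from van't Hoff; ΔG = ΔH − TΔS.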

[4] = van't Hoff plot, 298, 304 and 310 K

T1 sequence (P53341 whole entry): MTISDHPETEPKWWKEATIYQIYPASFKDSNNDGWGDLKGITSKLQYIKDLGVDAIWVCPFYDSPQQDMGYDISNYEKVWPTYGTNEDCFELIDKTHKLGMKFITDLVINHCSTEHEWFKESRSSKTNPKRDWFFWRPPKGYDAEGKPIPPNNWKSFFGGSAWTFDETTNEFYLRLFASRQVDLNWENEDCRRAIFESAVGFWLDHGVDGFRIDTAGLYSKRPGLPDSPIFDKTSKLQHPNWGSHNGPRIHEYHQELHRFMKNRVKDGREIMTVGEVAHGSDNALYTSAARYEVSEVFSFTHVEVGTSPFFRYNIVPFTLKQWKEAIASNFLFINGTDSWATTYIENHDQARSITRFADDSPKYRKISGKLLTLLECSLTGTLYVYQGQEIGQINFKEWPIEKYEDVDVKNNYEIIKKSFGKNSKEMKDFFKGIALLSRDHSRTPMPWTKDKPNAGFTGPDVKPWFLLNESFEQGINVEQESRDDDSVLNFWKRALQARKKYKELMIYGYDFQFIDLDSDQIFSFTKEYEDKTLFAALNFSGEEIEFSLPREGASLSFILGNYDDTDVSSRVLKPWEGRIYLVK

Oc1cc(O)cc(/C=C/c2ccc(O)c(O)c2)c1 [piceatannol, Piceatannol]
IC50 [1]: 4390 ± 740 nM | Ki [2]: 5380 ± 240 nM | type of inhibition (mechanism) ([2]; Lineweaver–Burk plots, piceatannol 0-10 μM): non-competitive | reversibility of inhibition ([2]; plots of υ versus [α-glucosidase], piceatannol 0-10 μM): reversible | Kq (quenching rate constant) ([3]; 298 K): 5.02e+13 M⁻¹ s⁻¹ | Kq (quenching rate constant) ([3]; 304 K): 7.01e+13 M⁻¹ s⁻¹ | Kq (quenching rate constant) ([3]; 310 K): 1.604e+14 M⁻¹ s⁻¹ | Kd ([3]; T 298 K): 2030 nM | Kd ([3]; T 304 K): 1380 nM | Kd ([3]; T 310 K): 739 nM | K SV (Stern–Volmer quenching constant) ([3]; T 298 K): 5.02 ± 0.039 ×10^5 L mol^−1 | n (number of binding sites per α-glucosidase molecule) ([3]; T 298 K): 1.17 ± 0.057 | ΔG° ([3]; T 298 K): -7.741 ± 2.3 kcal/mol | K SV (Stern–Volmer quenching constant) ([3]; T 304 K): 7.01 ± 0.032 ×10^5 L mol^−1 | n (number of binding sites per α-glucosidase molecule) ([3]; T 304 K): 1.16 ± 0.045 | ΔG° ([3]; T 304 K): -8.207 ± 2.3 kcal/mol | K SV (Stern–Volmer quenching constant) ([3]; T 310 K): 16.04 ± 0.049 ×10^5 L mol^−1 | n (number of binding sites per α-glucosidase molecule) ([3]; T 310 K): 1.32 ± 0.017 | ΔG° ([3]; T 310 K): -8.676 ± 2.3 kcal/mol | ΔH° [3, 4]: 15.43 ± 2.31 kcal/mol | ΔS° [3, 4]: 325.31 ± 31.80 J mol^−1 K^−1
